In PMC4764504 (Journal of medicinal chemistry, 2015):
“And” between values parts separate entries of the source, which are not always exact repeats. Identical values can stand only once.

Assays:
DBT glioma cells = test: Competitive amino acid cell uptake assays; format: cell-based, mouse; conditions: 60 s, 37 °C
How it was run: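 Mouse DBT glioma cells were seeded at 1 × 10⁵ cells/well and grown 48 h in 10% FBS DMEM under 5% CO₂. Cells were washed twice in 37 °C buffer, then exposed for 60 s at 37 °C, pH 7.40, to the radiotracer. Buffers were Na phosphate-buffered saline or choline-substituted Na-free buffer. Controls had 10 mM sucrose; BCH was 10 mM. Cells were washed with ice-cold buffer, lysed in 0.2% SDS/0.2 M NaOH, γ-counted, and normalized to added activity and BCA protein. Values are % of control, triplicate × two plates.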

[1] = tested on: BALB/c Mice with Subcutaneous Flank DBT Tumors; test: Whole body biodistribution in mice with subcutaneous DBT gliomas; format: in vivo, mouse; conditions: for biodistribution, tumor uptake: subcutaneous DBT tumor
How it was run: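 Male BALB/c mice carried subcutaneous flank DBT tumors (5 × 10⁵ cells) and were used at day 14. Under 1% isoflurane–oxygen, each received ~56 μCi (2.07 MBq) of ⁷⁶Br-labelled or 45 μCi (1.67 MBq) of ¹²³I-labelled test compound by tail vein in 0.9% saline. Mice were killed at 5 min, 30 min, 1, 3 and 24 h (n = 4 per time). Tissues were weighed and γ-counted with decay correction, giving % ID/g.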

SMILES: C[C@](N)(/C=C/[123I])C(=O)O [[^123I]8, (S)-amino-2-methyl-4-[^123I]iodo-3-(E)-butenoic acid, reference compound]
- uptake relative to control (DBT glioma cells; Na BCH condition (BCH 10 mM, system L inhibitor, sodium buffer)): 39 ± 12%
- uptake compared to sodium control (DBT glioma cells; choline + BCH (sodium-free, Cho-BCH)): 31 ± 12%
- uptake compared to the sodium control (DBT glioma cells; choline control (sodium-free, Cho-sucrose)): 33 ± 6.6%
- uptake relative to the control (DBT glioma cells; in the presence of MeAIB (10 mM, system A inhibitor), sodium buffer): 25 ± 3.4%
- biodistribution, blood ([1]; 5 min after i.v. injection): 3.86 ± 0.50 % ID/g
- biodistribution, blood ([1]; 30 min after i.v. injection): 1.07 ± 0.16 % ID/g
- biodistribution, blood ([1]; 1 h after i.v. injection): 0.37 ± 0.05 % ID/g
- biodistribution, blood ([1]; 3 h after i.v. injection): 0.07 ± 0.02 % ID/g
- biodistribution, blood ([1]; 24 h after i.v. injection): 0.0005 ± 0.0000 % ID/g
- biodistribution, bone ([1]; 5 min after i.v. injection): 1.94 ± 0.28 % ID/g
- biodistribution, bone ([1]; 30 min after i.v. injection): 1.20 ± 0.21 % ID/g
- biodistribution, bone ([1]; 1 h after i.v. injection): 0.55 ± 0.39 % ID/g
- biodistribution, bone ([1]; 3 h after i.v. injection): 0.39 ± 0.35 % ID/g
- biodistribution, bone ([1]; 24 h after i.v. injection): 0.0042 ± 0.0020 % ID/g
- biodistribution, brain ([1]; 5 min after i.v. injection): 0.27 ± 0.03 % ID/g
- biodistribution, brain ([1]; 30 min after i.v. injection): 0.17 ± 0.04 % ID/g
- biodistribution, brain ([1]; 1 h after i.v. injection): 0.27 ± 0.35 % ID/g
- biodistribution, brain ([1]; 3 h after i.v. injection): 0.07 ± 0.00 % ID/g
- biodistribution, brain ([1]; 24 h after i.v. injection): 0.0010 ± 0.0003 % ID/g
- biodistribution, fat ([1]; 5 min after i.v. injection): 0.87 ± 0.26 % ID/g
- biodistribution, fat ([1]; 30 min after i.v. injection): 0.22 ± 0.09 % ID/g
- biodistribution, fat ([1]; 1 h after i.v. injection): 0.19 ± 0.07 % ID/g
- biodistribution, fat ([1]; 3 h after i.v. injection): 0.04 ± 0.01 % ID/g
- biodistribution, heart ([1]; 5 min after i.v. injection): 2.30 ± 0.02 % ID/g
- biodistribution, heart ([1]; 30 min after i.v. injection): 1.78 ± 0.35 % ID/g
- biodistribution, heart ([1]; 1 h after i.v. injection): 0.90 ± 0.06 % ID/g
- biodistribution, heart ([1]; 3 h after i.v. injection): 0.18 ± 0.05 % ID/g
- biodistribution, heart ([1]; 24 h after i.v. injection): 0.0005 ± 0.0005 % ID/g
- biodistribution, kidney ([1]; 5 min after i.v. injection): 31.27 ± 6.91 % ID/g
- biodistribution, kidney ([1]; 30 min after i.v. injection): 9.90 ± 3.24 % ID/g
- biodistribution, kidney ([1]; 1 h after i.v. injection): 2.68 ± 0.55 % ID/g
- biodistribution, kidney ([1]; 3 h after i.v. injection): 0.39 ± 0.09 % ID/g
- biodistribution, kidney ([1]; 24 h after i.v. injection): 0.0032 ± 0.0017 % ID/g
- biodistribution, liver (all) ([1]; 5 min after i.v. injection): 2.83 ± 0.25 % ID/g
- biodistribution, liver (all) ([1]; 30 min after i.v. injection): 0.91 ± 0.20 % ID/g
- biodistribution, liver (all) ([1]; 1 h after i.v. injection): 0.25 ± 0.03 % ID/g
- biodistribution, liver (all) ([1]; 3 h after i.v. injection): 0.07 ± 0.02 % ID/g
- biodistribution, liver (all) ([1]; 24 h after i.v. injection): 0.0006 ± 0.0002 % ID/g
- biodistribution, lung ([1]; 5 min after i.v. injection): 3.54 ± 0.31 % ID/g
- biodistribution, lung ([1]; 30 min after i.v. injection): 1.01 ± 0.28 % ID/g
- biodistribution, lung ([1]; 1 h after i.v. injection): 0.33 ± 0.06 % ID/g
- biodistribution, lung ([1]; 3 h after i.v. injection): 0.06 ± 0.02 % ID/g
- biodistribution, lung ([1]; 24 h after i.v. injection): 0.0007 ± 0.0006 % ID/g
- biodistribution, muscle ([1]; 5 min after i.v. injection): 1.65 ± 0.05 % ID/g
- biodistribution, muscle ([1]; 30 min after i.v. injection): 1.41 ± 0.22 % ID/g
- biodistribution, muscle ([1]; 1 h after i.v. injection): 0.68 ± 0.17 % ID/g
- biodistribution, muscle ([1]; 3 h after i.v. injection): 0.12 ± 0.06 % ID/g
- biodistribution, muscle ([1]; 24 h after i.v. injection): 0.0011 ± 0.0006 % ID/g
- biodistribution, pancreas ([1]; 5 min after i.v. injection): 29.26 ± 8.15 % ID/g
- biodistribution, pancreas ([1]; 30 min after i.v. injection): 21.03 ± 4.38 % ID/g
- biodistribution, pancreas ([1]; 1 h after i.v. injection): 5.75 ± 1.20 % ID/g
- biodistribution, pancreas ([1]; 3 h after i.v. injection): 0.99 ± 0.46 % ID/g
- biodistribution, pancreas ([1]; 24 h after i.v. injection): 0.0052 ± 0.0021 % ID/g
- biodistribution, spleen ([1]; 5 min after i.v. injection): 3.92 ± 0.99 % ID/g
- biodistribution, spleen ([1]; 30 min after i.v. injection): 2.23 ± 0.34 % ID/g
- biodistribution, spleen ([1]; 1 h after i.v. injection): 0.68 ± 0.12 % ID/g
- biodistribution, spleen ([1]; 3 h after i.v. injection): 0.15 ± 0.05 % ID/g
- biodistribution, spleen ([1]; 24 h after i.v. injection): 0.0012 ± 0.0010 % ID/g
- biodistribution, tumor uptake ([1]; 5 min after i.v. injection): 2.8 ± 0.8 % ID/g and 2.78 ± 0.83 % ID/g
- biodistribution, tumor uptake ([1]; 30 min after i.v. injection): 2.7 ± 0.6 % ID/g and 2.68 ± 0.56 % ID/g
- biodistribution, tumor uptake ([1]; 1 h after i.v. injection): 1.53 ± 0.66 % ID/g
- biodistribution, tumor uptake ([1]; 3 h after i.v. injection): 0.65 ± 0.16 % ID/g
- biodistribution, tumor uptake ([1]; 24 h after i.v. injection): 0.0012 ± 0.0007 % ID/g
- biodistribution, thyroid ([1]; thyroid, 5 min after i.v. injection): 2.51 ± 0.39 % ID/g
- thyroid uptake ([1]; thyroid, 5 min after injection): 2.5 ± 0.4 % ID/organ
- biodistribution, thyroid ([1]; thyroid, 30 min after i.v. injection): 1.38 ± 0.38 % ID/g
- biodistribution, thyroid ([1]; thyroid, 1 h after i.v. injection): 0.97 ± 0.28 % ID/g
- biodistribution, thyroid ([1]; thyroid, 3 h after i.v. injection): 0.65 ± 0.29 % ID/g
- thyroid activity ([1]; thyroid, 3 h after injection): approximately 0.7 % ID/organ
- biodistribution, thyroid ([1]; thyroid, 24 h after i.v. injection): 0.6527 ± 0.2135 % ID/g
- thyroid activity ([1]; thyroid, 24 h after injection): approximately 0.7 % ID/organ
- thyroid activity as share of the administered activity ([1]; thyroid, 24 h after injection): less than 1%
